# Screens from PubChem.
# Sampled rows, rich in hits. Any-hit rate of the full collection: about 2.1%.
# hiPSC survival = enhancers of single-cell hiPSC survival, primary screen, ATPlite luminescence; actives 0.044% (n = 360,000); AID 602274, 2012; 100% = ROCK inhibitor wells, 0% = DMSO; survival enhancement, % at 20 µM; in the data active means survival enhancement above about 18%;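 further: cells exposed to compounds for 16 hours before the ATP read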
# CRFR2-BP antag = antagonists of CRF-BP/CRF-R2 complex, primary screen, cell-based, HEK293, calcium dye fluorescence, uHTS; CRF-induced calcium fluorescence; inhibition, % at 11.8 µM; actives 0.59% (n = 350,000);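 active means inhibition of the ligand-induced calcium signal above about 50% at the single tested concentration, limit read from the data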
# beta cell repl = inducers of MIN6 beta-cell proliferation, primary screen, ATP luminescence, uHTS; MIN6 cells proliferation, ATPlite luminescence, 48 h; cells starved in 0.2% serum; 100% = growth in 10% serum; proliferation, % at 10 µM; actives 0.29% (n = 330,000); AID 2380, 2010;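 active means compounds whose signal lies at least 3.5 SD above the mean of all wells on their plate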;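 further: 0% = DMSO-treated cells in low-serum medium and 100% = 10% serum control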
# CRFR2-BP ag = agonists of CRF-BP/CRF-R2 complex, primary screen, cell-based, HEK293, calcium dye fluorescence, uHTS. actives 0.46% (n = 350,000). calcium dye fluorescence (FLIPR); percent of saturating CRF peptide response. activation, % at 13.2 µM. AID 588473, 2011;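 active means activation of at least 50%, plus an integration ratio under a set limit after plate pattern correction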;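 further: plate controls were neutral control wells without compound for no effect and CRF at EC100 for full effect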
# UCH37 DUB inh = inhibitors of human UCH37 deubiquitinase, primary screen, biochemical, Ub-AMC cleavage, fluorescence | Ubiquitin carboxyl-terminal hydrolase isozyme L5 (Homo sapiens), Q9Y5K5 | AID 588478, 2011 | actives 0.33% (n = 330,000) | purified proteasome/UCH37 | inhibition, % (no concentration beside the values);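 active means mean inhibition over replicate wells above about 20%, limit read from the data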;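 further: 0% = compound-free wells with enzyme and 100% = wells lacking proteasome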
# Target sequence (Q9Y5K5 whole entry, looked up): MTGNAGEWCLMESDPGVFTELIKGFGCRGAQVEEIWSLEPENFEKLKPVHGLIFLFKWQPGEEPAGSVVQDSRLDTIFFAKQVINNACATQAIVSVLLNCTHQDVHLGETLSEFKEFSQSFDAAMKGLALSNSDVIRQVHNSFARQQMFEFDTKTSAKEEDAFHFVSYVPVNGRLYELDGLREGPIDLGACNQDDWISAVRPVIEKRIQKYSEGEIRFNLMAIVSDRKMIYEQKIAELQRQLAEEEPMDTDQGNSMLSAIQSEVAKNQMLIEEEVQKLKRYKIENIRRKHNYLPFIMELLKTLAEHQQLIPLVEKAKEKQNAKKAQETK
#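 Material: Human UCH37 enzyme supplied as purified proteasome complex | Schedule: 30 min compound-proteasome preincubation then 25 min substrate reaction, room temperature | Detection: AMC fluorescence from Ub-AMC cleavage, excitation 355 nm, emission 460 nm | Benchmarks: Wells without proteasome as full block, compound-free enzyme plus substrate as uninhibited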
# H9c2 protect = cardioprotection against H2O2-induced cell death, primary screen, uHTS, H9c2 cells, ATPLite luminescence | protection from H2O2 cell death, % at 20 µM | actives 0.63% (n = 360,000) | H9c2 cardiomyocytes, H2O2 injury protection, 2 h;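 active means compounds giving at least 50% protection of heart cells from peroxide-induced death in the single-dose screen, raw or plate-pattern-corrected value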;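 further: 0% = DMSO wells with peroxide and 100% = DMSO wells without peroxide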
# Numbers without * were called inactive; i = inactive; . = no result shown.
SMILES,hiPSC survival,CRFR2-BP antag,beta cell repl,CRFR2-BP ag,UCH37 DUB inh,H9c2 protect
Oc1c(Br)cc(Br)cc1C=NCc1ccccc1,-1,-4,-5,15,3,76*
CNCC(=O)O,-1,77*,-1,-1,0,-7
COc1ccc(C=NNC(=O)Cn2nnc3ccccc32)cc1OC,.,.,.,.,7,.
O=C(NN=Cc1ccc[nH]1)c1ccc(Cl)cc1,.,.,.,.,6,.
C=C(C)C1CC=C(C)C(=NNC(=O)c2ccoc2C)C1 (stereo not drawn),.,.,.,.,2,.
CC1CCN(S(=O)(=O)c2ccc3c(c2)NC(=O)CS3)CC1,0,63*,-1,1,3,4
COC(=O)/C(C#N)=C/c1c(N2CCN(c3ccccc3)CC2)nc2ccccn2c1=O,0,-7,-2,1,0,18
CCN(C(=O)CCc1nnc2ccc(N3CCC4(CC3)OCCO4)nn12)c1ccccc1,1,52*,-3,0,3,2
COCCN1C(=O)/C(=C/c2ccc(N3CCCC3)cc2)SC1=S,-2,-212,-2,265*,6,-29
COc1ccc(NC(=O)CN(C)C(=O)c2cccc(S(=O)(=O)N3CCN(c4ccc(F)cc4)CC3)c2)cc1,0,79*,.,0,2,-17
Cc1cccc(NC(=S)NCc2ccncc2)c1C,-3,22,0,-3,1,-3
CN(C)C=Nc1ncc(C(=O)c2ccc(-c3ccccc3)cc2)s1,.,.,.,.,-8,.
Cc1cc2ccccn2c1C(=O)c1ccc(Cl)c([N+](=O)[O-])c1,0,-14,-6,-2,2,-13
CSCCC(=O)Nc1nc(-c2ccccn2)cs1,-1,-18,.,0,1,37
Cc1cc(NC(=O)c2cccs2)ccc1NC(=O)Cc1ccccc1,1,3,-2,-1,-8,-2
COc1ccccc1NC(=O)COc1ccc(/C=N/NC(=O)c2cccnc2)cc1,0,-2,0,0,.,51*
COc1ccc(Cc2n[nH]c(=O)c3ccccc23)cc1OC,0,6,-3,8,-1,62*
CC(C)(C)c1ccc(C=NNC(=O)Cc2c[nH]c3ccccc23)cc1,.,.,.,.,1,.
CC1=CC(=O)C(C(C)C)=CC1=NOC(=O)c1cccc([N+](=O)[O-])c1,.,.,.,.,6,.
C(=NNc1nc(N2CCCC2)nc(N2CCCC2)n1)c1ccccc1OCc1ccccc1,.,.,.,.,6,.
N#Cc1c(-c2ccco2)cc(-c2cccnc2)nc1N,0,-3,2,1,i,87*
O=C(CSCc1ccccc1)Nc1cc([N+](=O)[O-])ccc1F,1,85*,0,-1,5,-2
Cc1nn(CCCC(=O)Nc2cc(Oc3ccc(F)cc3)cc([N+](=O)[O-])c2)c(C)c1[N+](=O)[O-],0,-10,-3,10,1,3
O=C(/C=C/c1ccco1)Nc1nc(-c2ccccn2)cs1,1,-6,-5,2,4,50*
CC(=O)Nc1sc(NN=Cc2cccc(Cl)c2)nc1-c1cccs1,.,.,.,.,-34,.
SMILES,hiPSC survival,CRFR2-BP antag,beta cell repl,CRFR2-BP ag,UCH37 DUB inh,H9c2 protect
COc1cc(C=NNC(=O)CNc2n[nH]c(=O)[nH]c2=O)ccc1O,.,.,.,.,4,.
CCOC(=O)c1c(-c2ccccc2)nnn1-c1nc(OCC)nc(N2CCCCC2)n1,3,5,5,0,1,70*
CCc1ccc(-c2cc3c(=O)n(CC(=O)NCCCN4CCC(Cc5ccccc5)CC4)nc(C)n3n2)cc1,0,101*,-4,2,2,-19
CC(=O)N/N=C/c1cc(C(C)C)cc(/C=N/NC(C)=O)c1O,1,-47,-5,92*,.,30
CCOc1ccc(-n2c(O)c(/C=N/NC(=O)C3COc4ccccc4O3)c3ccccc3c2=O)cc1 (stereo not drawn),1,-12,-4,1,-1,56*
COc1ccc(/C=C2/SC(=S)N(NS(=O)(=O)c3ccccc3)C2=O)cc1,0,46,0,0,12,-6
